TRPML3 agonist: activates the human TRPML3 channel; Q8TDD5; HEK293 TRPML3-YFP, Fluo-8 calcium fluorescence; 100% = the carbachol control signal; activation, % at 3 µM; hit rate 0.29% among 220,000;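 active means activation above its plate's cutoff, the mean activation of the plate's test wells plus 3 SD, cut at about 12% in these data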
Target sequence (Q8TDD5 whole entry, looked up): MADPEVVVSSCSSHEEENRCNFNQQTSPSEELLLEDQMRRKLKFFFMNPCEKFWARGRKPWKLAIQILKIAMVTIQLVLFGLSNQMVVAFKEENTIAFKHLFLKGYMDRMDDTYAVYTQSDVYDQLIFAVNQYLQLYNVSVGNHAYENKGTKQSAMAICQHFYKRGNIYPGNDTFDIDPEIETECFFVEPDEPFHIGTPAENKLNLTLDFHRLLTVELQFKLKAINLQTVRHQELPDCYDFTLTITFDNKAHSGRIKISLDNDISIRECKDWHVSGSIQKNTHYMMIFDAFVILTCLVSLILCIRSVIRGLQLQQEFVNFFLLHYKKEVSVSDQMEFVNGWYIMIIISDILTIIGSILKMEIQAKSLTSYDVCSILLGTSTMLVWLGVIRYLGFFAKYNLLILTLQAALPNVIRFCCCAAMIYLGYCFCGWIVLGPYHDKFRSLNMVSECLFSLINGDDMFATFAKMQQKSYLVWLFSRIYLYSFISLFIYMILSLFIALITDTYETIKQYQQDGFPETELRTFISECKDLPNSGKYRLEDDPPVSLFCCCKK
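Test system – HEK293 line with stable expression of human TRPML3-YFP channel · Control set – carbachol 87 µM final as high control (100%), DMSO as low control (0%) · Signal – Fluo-8 calcium dye fluorescence, ex 470-495, em 515-575 nm · Incubation – 1-h 37 °C dye load, 5-s basal, 120-s post-compound reads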
OX1R antag-1: antagonists of human orexin 1 receptor (OX1R); hit rate 1.8% among 330,000; inhibition, % at 6.6 µM; O43613; OX1R-expressing cells, FRET antagonist read-out; in the data active means inhibition mostly above about 38%, no sharp cut-off; inactive means mostly below about 40%
OX1R antag-2: blocks the human orexin 1 receptor; O43613; CHO/OX1R cells, Fluo-8 calcium fluorescence, orexin A; inhibition, % at 5 µM; hit rate 0.43% among 330,000;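 active means inhibition above its plate's threshold, mean inhibition of all tested compounds on the plate plus 3 SD, cut at about 37% in these data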
TRPN1 ag: activates the zebrafish TRPN1 channel; activation, % at 3 µM; hit rate 0.18% among 220,000; HEK293 zebrafish TRPN1-YFP, Fluo-8 calcium fluorescence; 100% = response to 87 µM carbachol;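 active means activation above its plate's cutoff, the mean activation of test wells on that plate plus 3 SD, cut at about 19% in these data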
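System: zebrafish TRPN1-YFP in HEK293 cells / Dosing: 3 µM single point / Timing: dye loading 1 h at 37 °C, then 30 min room temperature / Signal: Fluo-8 calcium fluorescence, excitation 470-495 nm, emission 515-575 nm / Read-out basis: percent activation from peak over basal fluorescence ratio, control-normalized / Control set: high carbachol 87 µM, low DMSO alone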
CHO parental Ca: signal in parental CHO cells, OX1R antagonist counter-screen | inhibition, % at 5.6 µM | parental CHO-K1, ATP-induced calcium, Fluo-8 fluorescence | hit rate 0.63% among 330,000 | AID 463079;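 active means inhibition above that plate's mean sample inhibition plus 3 SD, cut at about 26% in these data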
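test system = CHO parental line | reagent = ATP stimulus | measured by = intracellular calcium via Fluo-8 no-wash fluorescent dye | control set = ATP and no-ATP DMSO wells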
OX1R Ca confirm: OX1R (human) antagonism, confirmed; inhibition, % at 5 µM; hit rate 38% among 1,100; CHO/OX1R cells, orexin A calcium Fluo-8 fluorescence; shares compounds with OX1R antag-2; AID 492963; in the data active means inhibition above about 29%
CHO Ca triplic: signal in parental CHO cells, OX1R antagonist counter-screen | AID 492965 | shares compounds with OX1R antag-2 | parental CHO-K1, ATP-induced calcium, Fluo-8 fluorescence | inhibition, % at 5.6 µM | hit rate 9.3% among 1,100;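 active means inhibition above a per-plate limit, the mean inhibition of that plate's test compounds plus 3 SD, cut at about 25% in these data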
A number is an active result; i = inactive; nt = no result given. Hits are enriched below; roughly 2.5% of the tested compounds scored in any of these assays.

SMILES | TRPML3 agonist | OX1R antag-1 | OX1R antag-2 | TRPN1 ag | CHO parental Ca | OX1R Ca confirm | CHO Ca triplic
NC(=O)c1ccc(NC(=O)COC(=O)c2cc([N+](=O)[O-])ccc2N2CCOCC2)cc1 | nt | i | i | nt | i | nt | nt
COc1cc(N=Nc2ccc3ccccc3c2)ccc1O | nt | i | i | nt | i | nt | nt
Cc1cc(C)n2nc(SCC(=O)N3CCCCC3C)nc2n1 (stereo not given) | nt | i | i | nt | i | nt | nt
O=C(Nc1ccc(C(=O)NCCCN2CCN(c3ccc(F)cc3)CC2)cc1)C1=CSCCO1 | nt | i | i | nt | i | 44 | 27
Cc1ccc(CCNC(=O)C2CCC(=O)N(Cc3cccc(F)c3)C2)cc1 (stereo not given) | nt | i | i | nt | i | nt | nt
Clc1cccc(CNc2nnnn2-c2ccccc2)c1 | i | i | 45 | i | i | i | i
Cc1ccc(S(=O)(=O)N2CCCCC2)cc1NC(=O)COC(=O)C1(C)CC1(Cl)Cl (stereo not given) | nt | i | i | nt | i | nt | nt
CC(NC(=O)CSc1nnc2n1CCCCC2)c1ccccc1Cl (stereo not given) | nt | i | i | nt | i | nt | nt
COc1ccc(C2/C=C\CN(C(=O)Nc3ccccc3)CC(=O)N2Cc2ccc(F)cc2)cc1 (stereo not given) | nt | i | i | nt | i | nt | nt
Cc1nnn(C23C[C@@H]4C[C@@H](CC(C(=O)N5CCN(c6ccccc6)CC5)(C4)C2)C3)n1 | i | i | i | i | i | nt | nt
Cc1cccc(NC(=O)CN(CC2CCCO2)C(=O)c2cc(S(=O)(=O)N(C)C)ccc2F)c1C (stereo not given) | nt | i | i | nt | i | nt | nt
O=C(O)C1CCCN1S(=O)(=O)c1cccs1 (stereo not given) | i | nt | nt | i | nt | nt | nt
c1cc(-c2cccs2)nc(-c2cccs2)c1 | i | i | i | i | i | nt | nt
CCCCn1c(CNC(=O)c2cccs2)nc2ccccc21 | i | i | i | i | i | nt | nt
O=C(Nc1nc(-c2ccc(S(=O)(=O)N3CCOCC3)cc2)cs1)c1ccccc1 | i | i | i | i | i | nt | nt
C[C@@H](N)C(=O)NC[C@H]1O[C@@H](n2cnc3c(N)ncnc32)[C@H](O)[C@@H]1O | nt | i | i | nt | i | nt | nt
O=C(COc1ccccc1Cl)Nc1cccc(S(=O)(=O)N2CCCC2)c1 | nt | i | i | nt | i | nt | nt
C=CCNC(=S)NC(=O)c1oc2ccccc2c1C | i | i | i | i | i | 38 | i
COc1ccc(OCCCC(=O)N2CCN(S(=O)(=O)c3cccc(F)c3)CC2)cc1 | nt | i | i | nt | i | nt | nt
CCOc1cc(S(=O)(=O)Nc2ccccc2CC)ccc1Cl | i | i | 56 | i | i | i | i
O=C(O)c1cc(S(=O)(=O)N(Cc2ccccc2)c2ccc(Cl)cc2)ccc1Cl | nt | i | i | nt | i | nt | nt
CC1CCC(C(C)C)C(OC(=O)Cn2c(-c3ccc(Cl)cc3)[n+](C)c3ccccc32)C1 (stereo not given) | i | i | i | i | i | nt | nt
Cc1csc2ncnc(N3CCN(C(=S)Nc4ccc(C(F)(F)F)cc4)CC3)c12 | i | i | 49 | i | i | i | 45
C(=C\c1ccccc1)/CN1CCN(c2ncnc3c2oc2ccccc23)CC1 | i | i | 48 | i | i | i | 57
C[C@H](CO)N1C[C@H](C)[C@@H](CN(C)Cc2ccc(Cl)c(Cl)c2)Oc2c(NC(=O)Cc3ccccc3)cccc2C1=O | nt | i | 56 | nt | i | i | i
SMILES | TRPML3 agonist | OX1R antag-1 | OX1R antag-2 | TRPN1 ag | CHO parental Ca | OX1R Ca confirm | CHO Ca triplic
CC1(C)CC(=O)C(C(O)c2cccc([N+](=O)[O-])c2)C(C)(C)N1 (stereo not given) | nt | i | i | nt | i | nt | nt
Cc1csc2c(N3CCN(C(=S)Nc4ccc(C(F)(F)F)cc4)CC3)ncnc12 | i | i | i | i | i | i | 64
CC(=O)c1cn(CCOc2ccc(F)cc2)c2ccccc12 | nt | i | 48 | nt | i | i | i
C[n+]1c(/C=C/c2ccc3c(c2)OCO3)ccc2ccccc21 | i | i | i | i | i | nt | nt
Cc1cccc(NC(=S)NCC(C)CSc2ccc(Cl)cc2)c1 (stereo not given) | i | i | i | i | i | i | i
CCN1C(=O)[C@@H]2[C@@H](c3ccc(-c4cccc(Cl)c4)c(OC)c3)N3CCCC[C@@]3(C(=O)OC)[C@@H]2C1=O | nt | i | i | nt | i | nt | nt
